Results of several laboratories.
pIC50: −log10 of the molar value. Values after ≈ are worked out from the molar mass of the structure shown.
Organism: Escherichia coli

SMILES | observed | technique | strain | measurement | result
Oc1cccc2cccnc12 | microbial growth | broth dilution | ATCC25922 | IC50 | 49.5 mg/L
O=C(Nc1cccc(-c2cc(C(=O)O)no2)c1)Nc1ccc(Cl)c(Cl)c1 | microbial growth | broth dilution | ATCC25922 | MIC | > 64 mg/L
CC(C)CCCCCCCCCCCCc1cc(O)cc(O)c1 | microbial growth |  |  | pIC50 | 4.11
COc1c(N2C[C@@H]3CCCN[C@@H]3C2)c(F)cc2c(=O)c(C(=O)O)cn(C3CC3)c12 | microbial growth |  |  | MIC90 | 0.06 mg/L (≈ 0.149 µM)
CC(C)CCCCCCCCCCCCCCc1cc(O)cc(O)c1 | microbial growth |  |  | pIC50 | 4.33
O=C(N[C@H](CO)[C@H](O)c1ccc([N+](=O)[O-])cc1)C(Cl)Cl | microbial growth |  |  | MIC90 | 15.6 mg/L (≈ 48.3 µM)
COC(=O)c1cc(-c2cccc(NC(=S)Nc3ccc(C)cc3)c2)on1 | microbial growth | broth dilution | ATCC25922 | MIC | > 64 mg/L
C[n+]1c(/C=C/c2ccc(O)cc2)cc(/C=C2\Sc3ccccc3N2CCCN2CCCC2)c2ccccc21.[I-] | microbial growth | broth dilution | ATCCBAA2469 | MIC | 16 mg/L
COC(=O)c1cc(-c2cccc(NC(=O)Nc3ccc(F)c(F)c3)c2)on1 | microbial growth | broth dilution | ATCC25922 | MIC | > 64 mg/L
C[C@H]1NCc2cc(-c3ccc4c(=O)c(C(=O)O)cn(C5CC5)c4c3OC(F)F)ccc21 | microbial growth | broth dilution |  | MIC90 | 0.25 mg/L (≈ 0.586 µM)
COC(=O)c1cc(-c2ccc(NC(=O)Nc3ccc(Cl)c(Cl)c3)cc2)on1 | microbial growth | broth dilution | ATCC25922 | MIC | > 64 mg/L
CC(C)C(C)CCCCCCCCCCCc1cc(O)cc(O)c1 (stereo not shown) | microbial growth |  |  | pIC50 | 4.30
O=C(O)c1cn(C2CC2)c2cc(N3CCNCC3)c(F)cc2c1=O | microbial killing |  |  | MBC | 0.019 mg/L (≈ 0.0573 µM)
